# pIC50: −log10 of the molar value. Calls of active or inactive are those of the source. No cut-off for these calls is given here.
# Columns and labels:
# [1] = target: Proto-oncogene tyrosine-protein kinase receptor Ret (Homo sapiens) (UniProt P07949); experiment: Binding affinity to RET (unknown origin)
# [2] = target: Receptor-type tyrosine-protein kinase FLT3 (Homo sapiens) (UniProt P36888); experiment: Binding affinity to FLT3 (unknown origin)
# [3] = Clearance in Sprague-Dawley rat at 25 mg/kg, po by LC/MS analysis; assay type: ADME, organism-based; parameters: dose 25 mg/kg, route oral; details: in vivo
# Method in brief: (§1)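 Male Sprague-Dawley rats (180−220 g), n = 4 per route, single iv dose 5 mg/kg or oral gavage 25 mg/kg. Vehicle was 2% DMSO, 4% EtOH, 4% castor oil, 90% H2O. Orbital sinus blood was taken from 2 min to 72 h into heparinized tubes. Plasma levels were measured by LC/MS with propranolol internal standard and analysed by pharmacokinetic modelling.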
# [4] = target: T1, Tyrosine-protein kinase JAK3 (Homo sapiens) (UniProt P52333); experiment: Binding affinity to JAK3 (unknown origin)
# T1 sequence (whole entry): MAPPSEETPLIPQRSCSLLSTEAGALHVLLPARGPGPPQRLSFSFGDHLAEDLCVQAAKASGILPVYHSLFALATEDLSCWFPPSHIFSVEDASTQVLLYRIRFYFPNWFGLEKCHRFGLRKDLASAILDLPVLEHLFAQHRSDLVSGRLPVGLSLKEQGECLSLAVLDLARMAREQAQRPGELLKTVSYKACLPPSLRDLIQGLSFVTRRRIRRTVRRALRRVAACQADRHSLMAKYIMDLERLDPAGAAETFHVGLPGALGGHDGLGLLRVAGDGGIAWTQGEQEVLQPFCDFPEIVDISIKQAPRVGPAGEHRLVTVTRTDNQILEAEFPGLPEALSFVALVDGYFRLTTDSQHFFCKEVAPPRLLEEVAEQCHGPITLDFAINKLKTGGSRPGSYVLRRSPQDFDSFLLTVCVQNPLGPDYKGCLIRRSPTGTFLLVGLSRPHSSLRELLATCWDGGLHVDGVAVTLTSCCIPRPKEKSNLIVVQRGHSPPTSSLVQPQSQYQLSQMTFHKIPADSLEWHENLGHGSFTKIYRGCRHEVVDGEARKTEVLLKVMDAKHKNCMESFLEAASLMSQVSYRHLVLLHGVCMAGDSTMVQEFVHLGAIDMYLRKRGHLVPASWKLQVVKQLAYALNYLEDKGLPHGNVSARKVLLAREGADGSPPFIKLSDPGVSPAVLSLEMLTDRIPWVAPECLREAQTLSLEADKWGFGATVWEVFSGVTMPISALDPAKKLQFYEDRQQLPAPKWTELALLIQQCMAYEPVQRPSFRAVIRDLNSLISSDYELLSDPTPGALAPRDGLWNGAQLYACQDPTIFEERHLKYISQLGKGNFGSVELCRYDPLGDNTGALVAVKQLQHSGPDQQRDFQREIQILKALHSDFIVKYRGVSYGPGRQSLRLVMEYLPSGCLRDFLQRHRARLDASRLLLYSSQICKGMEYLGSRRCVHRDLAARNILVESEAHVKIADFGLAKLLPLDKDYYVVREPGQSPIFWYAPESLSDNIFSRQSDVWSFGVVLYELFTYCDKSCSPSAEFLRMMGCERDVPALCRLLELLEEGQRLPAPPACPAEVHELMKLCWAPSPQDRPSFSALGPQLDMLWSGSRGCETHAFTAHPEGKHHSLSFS
# [5] = Clearance in Sprague-Dawley rat at 5 mg/kg, iv by LC/MS analysis; assay type: ADME, organism-based; parameters: dose 5 mg/kg, route intravenous; details: in vivo; method in brief: as §1
# [6] = target: Epidermal growth factor receptor (Homo sapiens, UniProt P00533, L858R); experiment: Inhibition of EGFR L858R mutant (unknown origin); assay type: protein assay
# [7] = target: Epidermal growth factor receptor (Homo sapiens, UniProt P00533, T790M); experiment: Inhibition of EGFR T790M mutant (unknown origin); assay type: protein assay
# [8] = system: NCI-H1975; experiment: Antitumor activity against human NCI-H1975 cells xenografted in SCID nude mouse assessed as tumor growth inhibition at 10 mg/kg, po qd after 14 days; assay type: functional; details: NCI-H1975, 336 h, read-out: TGI
# Method in brief: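 SCID mice (6 weeks) were given H1975 cells subcutaneously in the right flank at 2 × 10^6 per mouse. At 200−300 mm3, n = 5 per group were randomized to daily oral vehicle or compound at 10 or 30 mg/kg for 14 days. Vehicle: 1% DMSO, 5% EtOH, 15% castor oil, 79% H2O. Tumors (W²·L/2) and body weight were measured every other day; TGI was calculated against vehicle controls.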
# [9] = system: NCI-H1975; experiment: Antiproliferative activity against human NCI-H1975 cells expressing EGFR L858R/T790M double mutant after 72 hrs by MTS assay; assay type: functional, cell-based; details: NCI-H1975, 72 h
# [10] = target: Tyrosine-protein kinase ABL1 (Homo sapiens) (UniProt P00519); experiment: Binding affinity to ABL1 (unknown origin)
# [11] = Thermodynamic aqueous solubility of the compound in PBS buffer at pH 6.8 after 24 hrs by HPLC analysis; assay type: physicochemical; details: PBS buffer, pH 6.8; read-out: Therm_solubility
# Method in brief: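 Compound was shaken in aqueous buffer at pH 6.8 for 24 h at ambient temperature; dissolved concentration was measured by HPLC.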
# [12] = target: Epidermal growth factor receptor (Homo sapiens, UniProt P00533, L858R/T790M); experiment: Inhibition of EGFR L858R/T790M double mutant (unknown origin) after 1.5 hrs by FRET-based Z'-Lyte assay; assay type: protein assay
# [13] = Antiproliferative activity against human H1299 cells expressing wild-type EGFR after 72 hrs by MTS assay; assay type: cell-based; details: NCI-H1299, 72 h
# Method in brief: (§2)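 MTS proliferation assay: cells exposed to compound for 72 h at six concentrations (0.1 nM to 10 μM), each concentration run six times. Cell number per line set to give an absorbance of 0.5–1.2 at […]. IC50 from a nonlinear sigmoidal dose–response fit. Values are means of at least three independent experiments.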
# [14] = system: Epidermal growth factor receptor (Homo sapiens), P00533 [L858R,T790M]; details: NCI-H1975, 110 nM
# [15] = target: Tyrosine-protein kinase BTK (Homo sapiens) (UniProt Q06187); experiment: Binding affinity to BTK (unknown origin)
# [16] = Antiproliferative activity against human H460 cells expressing wild-type EGFR after 72 hrs by MTS assay; assay type: cell-based; details: NCI-H460, 72 h; method in brief: as §2
# [17] = system: Mus musculus; experiment: Toxicity in SCID nude mouse xenografted with human NCI-H1975 cells assessed as mortality at 10 to 30 mg/kg, po qd after 14 days; assay type: organism-based; parameters: dose 10-30 mg/kg, route oral; details: in vivo, 336 h
# Method in brief: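 SCID mice (six weeks old) implanted subcutaneously in the right flank with H1975 cells (2 × 10⁶/mouse). Once tumours averaged 200−300 mm³, animals were randomized (n = 5 per group) and given vehicle or drug orally once daily for 14 days. Vehicle: 1% DMSO, 5% EtOH, 15% castor oil, 79% H₂O, at 0.1 mL/20 g. Mice were watched for morbidity, and body weight was recorded every other day.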
# [18] = system: NCI-H358; experiment: Antiproliferative activity against human NCI-H358 cells expressing wild-type EGFR after 72 hrs by MTS assay; assay type: cell-based; details: NCI-H358, 72 h
# Chain of Receptor-type tyrosine-protein kinase FLT3 (Homo sapiens) (P36888 whole entry): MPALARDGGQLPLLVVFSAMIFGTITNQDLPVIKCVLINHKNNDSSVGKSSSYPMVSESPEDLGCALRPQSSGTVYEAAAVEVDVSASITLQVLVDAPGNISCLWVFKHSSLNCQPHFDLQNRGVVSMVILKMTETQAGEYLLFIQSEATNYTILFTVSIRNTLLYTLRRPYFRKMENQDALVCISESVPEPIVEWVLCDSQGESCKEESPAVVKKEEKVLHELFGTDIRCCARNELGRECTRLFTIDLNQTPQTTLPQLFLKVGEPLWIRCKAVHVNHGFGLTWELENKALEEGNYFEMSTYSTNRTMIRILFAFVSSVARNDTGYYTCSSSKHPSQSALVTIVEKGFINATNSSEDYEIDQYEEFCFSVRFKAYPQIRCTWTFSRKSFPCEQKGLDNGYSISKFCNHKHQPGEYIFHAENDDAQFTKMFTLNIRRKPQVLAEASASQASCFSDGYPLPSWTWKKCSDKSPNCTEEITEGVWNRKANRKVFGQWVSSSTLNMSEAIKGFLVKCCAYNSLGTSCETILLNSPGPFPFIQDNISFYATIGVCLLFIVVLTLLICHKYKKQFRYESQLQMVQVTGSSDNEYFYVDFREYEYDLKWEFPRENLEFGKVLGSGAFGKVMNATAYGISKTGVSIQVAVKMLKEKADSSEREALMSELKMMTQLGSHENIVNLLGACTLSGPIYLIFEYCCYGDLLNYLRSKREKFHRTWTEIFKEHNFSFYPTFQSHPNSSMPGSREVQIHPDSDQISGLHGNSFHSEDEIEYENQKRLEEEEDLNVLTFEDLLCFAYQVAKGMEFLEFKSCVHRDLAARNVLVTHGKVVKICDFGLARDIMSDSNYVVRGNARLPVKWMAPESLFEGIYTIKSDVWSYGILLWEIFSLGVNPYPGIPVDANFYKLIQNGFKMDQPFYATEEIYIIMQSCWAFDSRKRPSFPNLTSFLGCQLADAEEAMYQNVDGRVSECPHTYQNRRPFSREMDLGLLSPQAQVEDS
# Chain of Tyrosine-protein kinase ABL1 (Homo sapiens) (P00519 whole entry): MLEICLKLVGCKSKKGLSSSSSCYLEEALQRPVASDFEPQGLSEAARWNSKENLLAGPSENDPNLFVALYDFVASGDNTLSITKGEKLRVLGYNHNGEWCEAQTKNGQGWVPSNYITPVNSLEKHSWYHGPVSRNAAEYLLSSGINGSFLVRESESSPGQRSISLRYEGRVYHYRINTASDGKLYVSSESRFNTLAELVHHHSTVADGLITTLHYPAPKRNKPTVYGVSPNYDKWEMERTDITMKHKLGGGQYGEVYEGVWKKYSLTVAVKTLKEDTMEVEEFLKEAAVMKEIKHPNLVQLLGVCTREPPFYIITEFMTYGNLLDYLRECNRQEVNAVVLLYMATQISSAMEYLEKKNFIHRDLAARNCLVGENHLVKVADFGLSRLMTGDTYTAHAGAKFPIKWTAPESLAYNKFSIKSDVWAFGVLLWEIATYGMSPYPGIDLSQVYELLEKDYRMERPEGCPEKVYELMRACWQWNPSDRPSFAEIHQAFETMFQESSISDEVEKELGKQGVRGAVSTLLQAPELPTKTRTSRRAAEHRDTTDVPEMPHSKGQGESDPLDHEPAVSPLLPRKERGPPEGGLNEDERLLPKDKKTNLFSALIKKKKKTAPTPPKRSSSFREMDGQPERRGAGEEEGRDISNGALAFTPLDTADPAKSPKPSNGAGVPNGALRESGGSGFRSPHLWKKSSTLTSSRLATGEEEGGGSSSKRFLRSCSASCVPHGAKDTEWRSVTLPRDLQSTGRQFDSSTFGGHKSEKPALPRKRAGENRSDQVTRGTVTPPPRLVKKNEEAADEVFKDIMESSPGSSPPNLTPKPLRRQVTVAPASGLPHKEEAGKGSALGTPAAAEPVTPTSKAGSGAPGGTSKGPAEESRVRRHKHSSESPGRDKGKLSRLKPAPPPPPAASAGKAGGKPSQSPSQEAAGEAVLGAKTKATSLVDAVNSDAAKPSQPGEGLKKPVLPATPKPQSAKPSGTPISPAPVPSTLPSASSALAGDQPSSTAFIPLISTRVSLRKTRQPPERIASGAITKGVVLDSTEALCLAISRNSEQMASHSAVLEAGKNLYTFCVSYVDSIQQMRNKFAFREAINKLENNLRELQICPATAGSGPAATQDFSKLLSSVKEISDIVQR
# Chain of Epidermal growth factor receptor (Homo sapiens, UniProt P00533, L858R) (P00533 25-1210 L858R limits assumed): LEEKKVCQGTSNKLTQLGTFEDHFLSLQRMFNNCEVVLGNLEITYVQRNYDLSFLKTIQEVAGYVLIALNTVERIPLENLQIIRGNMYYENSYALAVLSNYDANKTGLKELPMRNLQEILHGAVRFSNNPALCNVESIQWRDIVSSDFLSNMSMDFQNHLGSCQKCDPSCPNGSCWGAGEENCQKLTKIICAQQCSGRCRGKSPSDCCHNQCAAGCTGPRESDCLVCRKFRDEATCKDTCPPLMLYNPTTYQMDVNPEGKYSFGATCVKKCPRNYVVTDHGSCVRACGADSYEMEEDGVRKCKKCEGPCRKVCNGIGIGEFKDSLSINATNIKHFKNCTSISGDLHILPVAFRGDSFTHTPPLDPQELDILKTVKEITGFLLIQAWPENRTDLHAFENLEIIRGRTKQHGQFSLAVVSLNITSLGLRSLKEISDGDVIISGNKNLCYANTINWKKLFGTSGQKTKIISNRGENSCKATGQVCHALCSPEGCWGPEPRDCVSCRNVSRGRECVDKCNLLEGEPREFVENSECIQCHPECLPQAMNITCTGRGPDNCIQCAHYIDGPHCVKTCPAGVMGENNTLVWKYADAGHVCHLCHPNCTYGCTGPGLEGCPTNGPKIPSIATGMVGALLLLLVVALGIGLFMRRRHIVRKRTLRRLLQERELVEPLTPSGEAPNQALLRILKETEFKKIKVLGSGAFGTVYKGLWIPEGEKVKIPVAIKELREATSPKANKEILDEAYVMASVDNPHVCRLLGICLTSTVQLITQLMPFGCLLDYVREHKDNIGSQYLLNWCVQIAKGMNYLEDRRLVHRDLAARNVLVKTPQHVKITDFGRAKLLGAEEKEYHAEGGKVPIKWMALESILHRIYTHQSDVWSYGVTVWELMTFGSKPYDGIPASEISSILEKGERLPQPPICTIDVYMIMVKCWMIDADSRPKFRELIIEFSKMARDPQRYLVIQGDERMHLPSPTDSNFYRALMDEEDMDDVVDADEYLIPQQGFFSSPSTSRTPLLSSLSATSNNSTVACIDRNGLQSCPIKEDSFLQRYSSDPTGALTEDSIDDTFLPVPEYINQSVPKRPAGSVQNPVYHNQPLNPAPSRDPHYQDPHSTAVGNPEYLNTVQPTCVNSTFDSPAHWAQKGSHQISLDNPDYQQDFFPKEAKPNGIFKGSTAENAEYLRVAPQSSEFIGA
# Chain of Proto-oncogene tyrosine-protein kinase receptor Ret (Homo sapiens) (P07949 whole entry): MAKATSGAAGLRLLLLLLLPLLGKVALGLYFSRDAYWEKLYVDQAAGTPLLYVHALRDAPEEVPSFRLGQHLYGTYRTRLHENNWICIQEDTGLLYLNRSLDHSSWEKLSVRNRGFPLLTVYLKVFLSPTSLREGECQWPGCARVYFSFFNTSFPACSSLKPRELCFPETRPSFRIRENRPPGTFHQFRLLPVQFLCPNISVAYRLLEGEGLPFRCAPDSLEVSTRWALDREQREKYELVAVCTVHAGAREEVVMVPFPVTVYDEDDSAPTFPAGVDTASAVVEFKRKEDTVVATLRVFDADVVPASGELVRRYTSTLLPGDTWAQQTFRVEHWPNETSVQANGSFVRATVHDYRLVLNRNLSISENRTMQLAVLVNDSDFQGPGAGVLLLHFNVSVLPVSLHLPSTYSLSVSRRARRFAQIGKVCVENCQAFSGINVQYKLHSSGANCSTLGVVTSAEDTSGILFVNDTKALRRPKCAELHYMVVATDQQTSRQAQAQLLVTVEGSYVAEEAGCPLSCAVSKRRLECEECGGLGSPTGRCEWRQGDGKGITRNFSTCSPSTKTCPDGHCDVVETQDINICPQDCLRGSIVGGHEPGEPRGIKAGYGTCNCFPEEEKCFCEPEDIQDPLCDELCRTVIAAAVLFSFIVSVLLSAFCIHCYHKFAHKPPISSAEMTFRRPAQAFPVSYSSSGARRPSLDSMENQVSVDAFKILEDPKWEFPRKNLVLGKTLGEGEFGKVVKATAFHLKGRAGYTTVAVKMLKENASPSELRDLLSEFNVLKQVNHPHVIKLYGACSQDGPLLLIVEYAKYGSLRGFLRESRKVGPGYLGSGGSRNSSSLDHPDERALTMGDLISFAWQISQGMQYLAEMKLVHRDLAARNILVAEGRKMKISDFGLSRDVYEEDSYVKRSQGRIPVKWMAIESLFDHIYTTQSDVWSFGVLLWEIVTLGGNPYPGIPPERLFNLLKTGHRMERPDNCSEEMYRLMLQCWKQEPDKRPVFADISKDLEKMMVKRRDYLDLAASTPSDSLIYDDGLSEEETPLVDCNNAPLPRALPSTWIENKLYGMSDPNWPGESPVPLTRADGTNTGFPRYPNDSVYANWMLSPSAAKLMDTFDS
# Chain of Tyrosine-protein kinase BTK (Homo sapiens) (Q06187 whole entry): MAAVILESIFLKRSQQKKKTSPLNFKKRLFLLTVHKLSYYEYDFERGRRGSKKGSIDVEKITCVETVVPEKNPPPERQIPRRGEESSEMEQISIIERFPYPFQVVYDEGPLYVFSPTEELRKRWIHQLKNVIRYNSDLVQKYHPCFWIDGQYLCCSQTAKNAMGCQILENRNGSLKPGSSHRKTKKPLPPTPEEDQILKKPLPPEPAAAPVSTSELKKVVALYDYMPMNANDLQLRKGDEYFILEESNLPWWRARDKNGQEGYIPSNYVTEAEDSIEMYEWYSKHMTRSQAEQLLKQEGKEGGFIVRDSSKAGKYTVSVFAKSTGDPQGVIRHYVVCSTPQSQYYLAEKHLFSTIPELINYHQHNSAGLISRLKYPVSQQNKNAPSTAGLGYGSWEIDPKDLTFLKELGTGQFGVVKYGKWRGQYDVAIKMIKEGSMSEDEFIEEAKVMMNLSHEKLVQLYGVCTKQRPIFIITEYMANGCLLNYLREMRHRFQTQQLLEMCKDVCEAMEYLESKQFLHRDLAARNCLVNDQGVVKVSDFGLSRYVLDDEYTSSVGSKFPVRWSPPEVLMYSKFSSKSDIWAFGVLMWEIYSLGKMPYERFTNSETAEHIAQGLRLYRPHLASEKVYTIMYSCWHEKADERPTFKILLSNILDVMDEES
compound,measurement,setting,value
C=CC(=O)N1CC[C@H](N2C(=O)N(c3ccccc3)Cc3cnc(Nc4ccc(N5CCN(C)CC5)c(C)c4)nc32)C1,Activity,[1],Active
same,Activity,[2],Active
same,CL/F,[3],167 mL/min/kg
same,Activity,[4],Active
same,clearance,[5],51.7 mL/min/kg
same,pIC50,[6],8.52
same,pIC50,[7],8.00
same,inhibition in vivo at 10 mg/kg,[8],35.4%
same,pIC50,[9],7.33
same,Activity,[10],Active
same,solubility thermodynamic at 24 h,[11],1270 µg/mL
same,pIC50,[12],8.04
same,pIC50,[13],5.29
same,inhibition,[14],Active
same,Activity,[15],Active
same,pIC50,[16],4.80
same,Activity,[17],Non-toxic
same,pIC50,[18],< 4.70
